Experimental data published in ChEMBL document CHEMBL1139384, “First Cdc7 kinase inhibitors: pyrrolopyridinones as potent and orally active antitumor agents. 2. Lead discovery” (J Med Chem, 2009).
Converted amounts (≈) assume the structure as drawn.

Experiments:
A2780 = experiment: Antiproliferative activity against human A2780 cells after 72 hrs by luciferase based assay; type: functional, cell-based
[1] = target: Cell division cycle 7-related protein kinase (Homo sapiens, UniProt O00311); experiment: Inhibition of human Cdc7 assessed as inhibition of rate of phosphorylation of Mcm2 protein
Sequence of Cell division cycle 7-related protein kinase (O00311 whole entry): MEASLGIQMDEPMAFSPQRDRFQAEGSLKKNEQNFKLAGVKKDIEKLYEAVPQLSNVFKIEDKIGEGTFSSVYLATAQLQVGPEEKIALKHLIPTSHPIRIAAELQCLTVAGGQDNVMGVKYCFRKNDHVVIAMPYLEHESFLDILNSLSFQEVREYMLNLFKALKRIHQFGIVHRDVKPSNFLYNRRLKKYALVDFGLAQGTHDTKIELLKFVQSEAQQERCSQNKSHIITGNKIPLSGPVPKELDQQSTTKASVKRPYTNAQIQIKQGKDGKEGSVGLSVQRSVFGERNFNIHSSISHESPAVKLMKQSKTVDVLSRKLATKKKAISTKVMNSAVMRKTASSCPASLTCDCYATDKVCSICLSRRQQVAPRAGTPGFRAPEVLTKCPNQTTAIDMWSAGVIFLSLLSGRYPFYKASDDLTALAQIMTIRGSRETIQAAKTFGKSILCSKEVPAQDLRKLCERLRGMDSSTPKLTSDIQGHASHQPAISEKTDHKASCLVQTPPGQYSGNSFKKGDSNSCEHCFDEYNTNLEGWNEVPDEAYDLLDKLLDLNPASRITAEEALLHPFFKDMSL

Hepatocyte = experiment: Metabolic stability in rat hepatocytes assessed as intrinsic clearance at 1 uM; type: cell-based; conditions: Liver
[2] = target: Cyclin-dependent kinase 9 (Homo sapiens, UniProt P50750); experiment: Inhibition of CDK9
Sequence of Cyclin-dependent kinase 9 (P50750 whole entry): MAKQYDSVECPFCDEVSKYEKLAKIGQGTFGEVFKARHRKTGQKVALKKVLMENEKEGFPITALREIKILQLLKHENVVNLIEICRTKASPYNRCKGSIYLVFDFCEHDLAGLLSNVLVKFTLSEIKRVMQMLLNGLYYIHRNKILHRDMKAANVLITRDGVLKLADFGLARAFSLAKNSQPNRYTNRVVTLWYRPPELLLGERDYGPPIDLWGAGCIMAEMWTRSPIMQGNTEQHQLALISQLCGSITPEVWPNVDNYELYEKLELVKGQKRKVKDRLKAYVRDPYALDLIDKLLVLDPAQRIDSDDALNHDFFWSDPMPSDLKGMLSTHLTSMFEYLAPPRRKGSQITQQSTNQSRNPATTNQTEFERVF

[3] = Oral bioavailability in nu/nu mouse at 10 mg/kg administered as single dose; type: ADME, organism-based; conditions: in vivo
Method in brief: (§1)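 Overnight-fasted male Nu/Nu mice got a single 10 mg/kg dose in 5% dextrose, iv or po, three mice per route. Saphenous blood was drawn at 0.083 (iv) or 0.25 (po), 0.5, 1, 6 and 24 h. Plasma was assayed by LC/MS/MS and analysed noncompartmentally. Tmax is the observed peak time, Vss = CL·MRT, and F is the ratio of dose-normalized AUC∞ po/iv.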

[4] = AUC (0 to infinity) in nu/nu mouse at 10 mg/kg, iv administered as single dose; type: ADME, organism-based; design: dose 10 mg/kg, route intravenous, time infinity; conditions: plasma
Method in brief: (§2)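 Single iv or oral dose in 5% dextrose to overnight-fasted animals. Nu/Nu mice: males, 3 per route, saphenous bleeds to 24 h. Han-Wistar rats: males, 3 per route, jugular bleeds to 24 h. Beagle dogs: 2 per sex, iv and po crossover 2 weeks apart, jugular bleeds to 48 h. Plasma by LC/MS/MS; noncompartmental parameters, AUC by linear trapezoid with extrapolation.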

[5] = Tmax in nu/nu mouse at 10 mg/kg, po administered as single dose; type: ADME, organism-based; design: dose 10 mg/kg, route oral; conditions: in vivo; method in brief: as §1
[6] = Volume of distribution at steady state in nu/nu mouse at 10 mg/kg, iv administered as single dose; type: ADME, organism-based; design: dose 10 mg/kg, route intravenous; conditions: in vivo, read-out: Vdss; method in brief: as §1
[7] = Half life in nu/nu mouse at 10 mg/kg, po administered as single dose; type: ADME, organism-based; design: dose 10 mg/kg, route oral; conditions: in vivo; method in brief: as §2
[8] = Clearance in nu/nu mouse at 10 mg/kg, iv administered as single dose; type: ADME, organism-based; design: dose 10 mg/kg, route intravenous; conditions: in vivo; method in brief: as §2
[9] = Solubility in pH 7.0 buffer
[10] = Half life in nu/nu mouse at 10 mg/kg, iv administered as single dose; type: ADME, organism-based; design: dose 10 mg/kg, route intravenous; conditions: in vivo; method in brief: as §2
[11] = Cmax in nu/nu mouse at 10 mg/kg, po administered as single dose; type: ADME, organism-based; design: dose 10 mg/kg, route oral; conditions: in vivo; method in brief: as §2
[12] = AUC (0 to infinity) in nu/nu mouse at 10 mg/kg, po administered as single dose; type: ADME, organism-based; design: time infinity, dose 10 mg/kg, route oral; conditions: plasma; method in brief: as §2
[13] = Cmax in nu/nu mouse at 10 mg/kg, iv administered as single dose; type: ADME, organism-based; design: dose 10 mg/kg, route intravenous; conditions: in vivo; method in brief: as §2
[14] = Metabolic stability in human hepatocytes expressing CYP3A4 assessed as drug remaining after 1 hr; type: ADME, cell-based, Hepatocyte; conditions: read-out: Stability

IC50 (A2780; Homo sapiens, A2780, 72 h) [nM] | IC50 [1] [nM] | Structure (SMILES) | further results
700 | 6 | CC1CNC(=O)c2cc(-c3ccnc(N)n3)[nH]c21 (centres undefined) | 
 | 1 | CC(C)C1CNC(=O)c2cc(-c3ccnc(N)n3)[nH]c21 (stereo in doubt; 87-2) | IC50 (A2780; a2780): 600 nM; IC50 [2]: 73 nM
2000 | 24 | Nc1nccc(-c2cc3c([nH]2)C(CCCOCc2ccccc2)CNC3=O)n1 (centres undefined) | 
1300 | 5 | O=C1NC(C2CC2)Cc2[nH]c(-c3ccncc3)cc21 (centres undefined) | 
2400 | 13 | CC1Cc2[nH]c(-c3ccncc3)cc2C(=O)N1 (centres undefined) | 
300 | 2 | CCC1CNC(=O)c2cc(-c3ccncc3)[nH]c21 (centres undefined) | 
1100 | 11 | Nc1nccc(-c2cc3c([nH]2)CC(C2CC2)NC3=O)n1 (centres undefined) | 

Second part, the molecule before the results:

Structure (SMILES) | IC50 (A2780; Homo sapiens, A2780, 72 h) [nM] | IC50 [1] [nM] | further results
CC(C)CC1Cc2[nH]c(-c3ccncc3)cc2C(=O)N1 (centres undefined) | 800 | 3 | 
Nc1nccc(-c2cc3c([nH]2)C(c2ccccc2)CNC3=O)n1 (centres undefined) | 3000 | 19 | 
CC1(C)Cc2[nH]c(-c3ccnc(N)n3)cc2C(=O)N1 | 1800 | 64 | 
CCC1CNC(=O)c2cc(-c3ccnc(N)n3)[nH]c21 (stereo in doubt; 86-1) |  |  | CL (mL.min-1.kg-1) (Hepatocyte): 5
Nc1nccc(-c2cc3c([nH]2)C(CCF)CNC3=O)n1 (centres undefined) | 600 | 3 | 
CC(C)C1CNC(=O)c2cc(-c3ccnc(N)n3)[nH]c21 (stereo in doubt; 87-1) |  | 13 | IC50 (A2780; a2780): 1000 nM; IC50 [2]: 31 nM
Nc1nccc(-c2cc3c([nH]2)C(CCC(F)(F)F)CNC3=O)n1 (stereo in doubt; 93) |  | 10 | IC50 (A2780; a2780): 500 nM
Nc1nccc(-c2cc3c([nH]2)C[C@H](COCc2ccccc2)NC3=O)n1 | 3000 | 52 | 
Nc1nccc(-c2cc3c([nH]2)C(CCC(F)(F)F)CNC3=O)n1 (stereo in doubt; 93-2) |  | 11 | IC50 (A2780; a2780): 300 nM; bioavailability [3]: 31%; AUC(0-inf) [4]: 5.3 µM·h; Tmax [5]: 19.8 min; Vd [6]: 1.5 L/kg; half-life [7]: 102 min; clearance [8]: 88.3 mL/min/kg; solubility [9]: 195 µM (≈ 63.4 µg/mL); IC50 [2]: 395 nM; half-life [10]: 54 min; Cmax [11]: 0.8 µM; AUC(0-inf) [12]: 1.7 µM·h; Cmax [13]: 13.6 µM; remaining at 1 h [14]: 94%
CC(C)C1Cc2[nH]c(-c3ccncc3)cc2C(=O)N1 (centres undefined) | 900 | 6 | 
Nc1nccc(-c2cc3c([nH]2)C(C2CCC2)CNC3=O)n1 (stereo in doubt; 88-2) |  | 2 | IC50 (A2780; a2780): 200 nM; IC50 [2]: 96 nM
CCC1CNC(=O)c2cc(-c3ccnc(N)n3)[nH]c21 (stereo in doubt; 86) |  | 5 | 
Nc1nccc(-c2cc3c([nH]2)C(C2CCC2)CNC3=O)n1 (stereo in doubt; 88-1) |  | 11 | IC50 (A2780; a2780): 1300 nM; IC50 [2]: 83 nM
Nc1nccc(-c2cc3c([nH]2)[C@H](CCF)CNC3=O)n1 | 1000 | 5 | IC50 [2]: 96 nM
CC1Cc2[nH]c(-c3ccnc(N)n3)cc2C(=O)N1 (centres undefined) | 3900 |  | 
